Data set [1] in a line: folding enthalpy; higher = less favourable; fluorescence melt of hairpins on a sequencing array, two-state fit. To be noted: sodium 0.088 M. In outline: (§1)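 In 50 mM Na-HEPES pH 8.0 containing 25 mM NaCl, hairpins from the library on a sequenced MiSeq flow cell were imaged for Cy3 fluorescence at 2.5 °C steps up to 60 °C, with Cy3 and quencher oligos annealed. After normalisation to pre-quench Cy3 and to control constructs, two-state fits with bootstrapping gave melting temperature and folding enthalpy. Four replicates were combined by inverse-variance weighting, and fitted temperatures were shifted up by 9.35 °C to match UV melts.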

A short description of data set [2]: melting temperature; fluorescence melt of hairpins on a sequencing array, two-state fit, raised by 9.35 °C to match UV melts. To be noted: sodium 0.088 M. In outline: as §1

In the array DNA melting data of Ke et al. (doi:10.1101/2024.01.08.574731) one finds folding enthalpy and Tm data, which are given here for 38 sequences.

In the case of GATCGCTGGGCGATC ((((((...)))))), the folding enthalpy in data set [1] was -35.6 kcal/mol. Besides, the Tm in data set [2] turned out to be 68.8 °C.
GATCGCTGGGGCGATC ((((((....)))))): the folding enthalpy in data set [1] is -32.2 kcal/mol. Also, the Tm in data set [2] was 69.1 °C.
In the same order, the values of GATCGCTGTTGCGATC ((((((....)))))) are -28.7 kcal/mol and 67.8 °C.
Turning to GATCGCTTCGGCGATC ((((((....)))))), the folding enthalpy in data set [1] is -35.6 kcal/mol. For the same sequence, the Tm in data set [2] stood at 67.6 °C.
In the same order, the values of GATCGCTTGAGCGATC ((((((....)))))) are -27.6 kcal/mol and 67.6 °C.
For GATCGCTTGGCGATC ((((((...)))))), in that order: -41.3 kcal/mol and 68.8 °C.
In the case of GATCGCTTGTGCGATC ((((((....)))))), the folding enthalpy in data set [1] was -21.5 kcal/mol. The Tm in data set [2] worked out at 68 °C.
On to GATCGGAAAACCGATC ((((((....)))))), for which, in data set [1], the folding enthalpy is -35.5 kcal/mol. The Tm in data set [2] came to 51.2 °C.
In the same order, the values of GATCGGAACACCGATC ((((((....)))))) are -39.9 kcal/mol and 55.2 °C.
In the same order, the values of GATCGGAACTCCGATC ((((((....)))))) are -45.1 kcal/mol and 55.2 °C.
For GATCGGACGTCCGATC ((((((....)))))), in that order: -47.5 kcal/mol and 62.7 °C.
Turning to GATCGGACTCCCGATC ((((((....)))))), the folding enthalpy in data set [1] was -35.3 kcal/mol. Also, the Tm in data set [2] was found to be 53.8 °C.
For GATCGGACTCCGATC ((((((...)))))), in that order: -33.8 kcal/mol and 55.2 °C.
For GATCGGAGATCCGATC ((((((....)))))), the folding enthalpy in data set [1] was -27.6 kcal/mol. In addition, in data set [2], the Tm is 56 °C.
As to GATCGGAGGACCGATC ((((((....)))))), the folding enthalpy in data set [1] was -31.2 kcal/mol. The Tm in data set [2] was found to be 53.3 °C.
For GATCGGATATCCGATC ((((((....)))))), in that order: -42.9 kcal/mol and 58.3 °C.
Take GATCGGATCGCCGATC ((((((....)))))): in data set [1], the folding enthalpy was -32.2 kcal/mol. Further, in data set [2], the Tm is 55.8 °C.
Consider GATCGGATGACCGATC ((((((....)))))), for which, in data set [1], the folding enthalpy was -29.8 kcal/mol. Also, the Tm in data set [2] stood at 55.8 °C.
In the same order, the values of GATCGGATTCCCGATC ((((((....)))))) are -36 kcal/mol and 55.5 °C.
For GATCGGCAAACCGATC ((((((....)))))), in that order: -36.1 kcal/mol and 56.5 °C.
With GATCGGCAACCCGATC ((((((....)))))), the folding enthalpy in data set [1] was -38.5 kcal/mol. Besides, the Tm in data set [2] is 54.4 °C.
As for GATCGGCACCCGATC ((((((...)))))), in data set [1], the folding enthalpy is -35.9 kcal/mol. Further, in data set [2], the Tm amounted to 55 °C.
As for GATCGGCAGACCGATC ((((((....)))))), in data set [1], the folding enthalpy is -38 kcal/mol. The Tm in data set [2] stood at 57.5 °C.
For the sequence GATCGGCAGCCGATC ((((((...)))))), in data set [1], the folding enthalpy is -50.7 kcal/mol. In data set [2], the Tm stood at 55.2 °C.
In the same order, the values of GATCGGCAGTCCGATC ((((((....)))))) are -37.7 kcal/mol and 56.7 °C.
For GATCGGCCCCCCGATC ((((((....)))))), in data set [1], the folding enthalpy was -37.1 kcal/mol. Further, the Tm in data set [2] was found to be 56.1 °C.
Consider GATCGGCCCCCGATC ((((((...)))))), for which, in data set [1], the folding enthalpy was -44.9 kcal/mol. Also, in data set [2], the Tm was determined as 56 °C.
For the sequence GATCGGCGAAAGCCATC (((.(((....)))))), the folding enthalpy in data set [1] is -11 kcal/mol. For the same sequence, the Tm in data set [2] is 35.7 °C.
With GATCGGCGCCCCGATC ((((((....)))))), the folding enthalpy in data set [1] is -39.7 kcal/mol. Further, in data set [2], the Tm is 56.8 °C.
For GATCGGCTACCCGATC ((((((....)))))), in that order: -41 kcal/mol and 54.9 °C.
Turning to GATCGGCTTACCGATC ((((((....)))))), the folding enthalpy in data set [1] is -35.4 kcal/mol. The Tm in data set [2] turned out to be 57.7 °C.
GATCGGCTTTCCGATC ((((((....)))))): the folding enthalpy in data set [1] is -37 kcal/mol. Also, the Tm in data set [2] amounted to 58.6 °C.
For GATCGGGACCCGATC ((((((...)))))), in that order: -41.2 kcal/mol and 56.9 °C.
In the same order, the values of GATCGGGATCCGATC ((((((...)))))) are -39.3 kcal/mol and 55.6 °C.
GATCGGGATGCCGATC ((((((....)))))): the folding enthalpy in data set [1] was -42.1 kcal/mol. In addition, the Tm in data set [2] came to 57.4 °C.
In the case of GATCGGGCGACCGATC ((((((....)))))), the folding enthalpy in data set [1] was -44.9 kcal/mol. Also, the Tm in data set [2] worked out at 63.1 °C.
For GATCGGGCGGCCGATC ((((((....)))))), in that order: -57.9 kcal/mol and 61.8 °C.
On to GATCGGGCTGCCGATC ((((((....)))))), for which the folding enthalpy in data set [1] is -46.5 kcal/mol. For the same sequence, the Tm in data set [2] came out at 57.1 °C.
